Source: ChEMBL document CHEMBL1142565, “Prenylbicyclogermacrane diterpenoids from the formosan soft coral Nephthea pacifica” (2005)
Converted amounts (≈) assume the structure as drawn.

Tests used:
[1] = test system: HT-29; test: Cytotoxicity against human HT-29 cells 0.5 to 50 ug/ml; assay type: functional, cell-based
Method in brief: (§1)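 Cells tested at three concentrations (50, 5 and 0.5 μg/mL). HT-29 (human colon adenocarcinoma) obtained from ATCC. P-388 (mouse lymphocytic leukemia) line supplied by an outside laboratory. Assay otherwise run per a previously described procedure.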

[2] = test system: P388; test: Cytotoxicity against mouse P388 cells; assay type: functional; details: read-out: ED50 (the source's name)
Method in brief: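 P-388 mouse lymphocytic leukemia cells, supplied by an academic laboratory. Test compounds were run at three concentrations (50, 5 and 0.5 μg/mL), following a previously described cytotoxicity procedure.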

[3] = test system: P388; test: Cytotoxicity against mouse P388 cells at 0.5 to 50 ug/ml; assay type: functional, cell-based; method in brief: as §1

Q: For `C=C(C)C(CC[C@@]1(C)CC/C(C)=C/[C@H](OC(C)=O)C[C@](C)(O)[C@H]2C[C@@H]21)OO` (stereo not given in full) [PACIFICIN H], which Activity [1] is on record?
A: Not toxic

Q: And the EC50 [2]?
A: 2.01 µg/mL (≈ 5.28 µM)

Q: Which results are given for `C/C1=C\CC[C@](C)(O)[C@H]2C[C@@H]2[C@@](C)(C/C=C/C(C)(C)O)CC1`?
A: Activity [3]: Not toxic; Activity [1]: Not toxic

Q: What does the source list for `C=C1CC/C=C(\C)CC[C@](C)(C/C=C/C(C)(C)O)[C@H]2C[C@H]12`?
A: Activity [3]: Not toxic; Activity [1]: Not toxic

Q: With `CC(C)(/C=C/C[C@@]1(C)CC[C@]2(C)O[C@H]2CC[C@](C)(O)[C@H]2C[C@@H]21)OO` [PACIFICIN C] as the compound, how does the Activity [1] read?
A: Not toxic

Q: And the EC50 [2]?
A: 1.44 µg/mL (≈ 4.25 µM)

Q: Which results are given for `CC(=O)O[C@H]1/C=C(\C)CC[C@](C)(C/C=C/C(C)(C)OO)[C@H]2C[C@@H]2[C@@](C)(O)C1`?
A: Activity [3]: Not toxic; Activity [1]: Not toxic

Q: `C=C(C)C(CC[C@@]1(C)CC[C@]2(C)O[C@H]2CC[C@](C)(O)[C@H]2C[C@@H]21)OO` (stereo not given in full) was tested. Which Activity [3] did it give?
A: Not toxic

Q: What about the Activity [1] of the same compound?
A: Not toxic

Q: How did the Activity [3] turn out when `C=C(C)C(O)CC[C@@]1(C)CC[C@]2(C)O[C@H]2CC[C@](C)(O)[C@H]2C[C@@H]21` (stereo not given in full) was run?
A: Not toxic

Q: What about the Activity [1] of the same compound?
A: Not toxic

Q: With `C=C1CC/C=C(\C)CC[C@](C)(CCC=C(C)C)[C@H]2C[C@H]12` as the compound, how does the Activity [3] read?
A: Not toxic

Q: What about the Activity [1] of the same compound?
A: Not toxic

Q: Which Activity [3] does the source give for `CC(C)=CCC[C@@]1(C)CC[C@]2(C)O[C@H]2CC[C@](C)(O)[C@H]2C[C@@H]21` here?
A: Not toxic

Q: And the Activity [1]?
A: Not toxic

Q: What does the source list for `CC(C)(O)/C=C/C[C@@]1(C)CC[C@]2(C)O[C@H]2CC[C@](C)(O)[C@H]2C[C@@H]21`?
A: Activity [3]: Not toxic; Activity [1]: Not toxic
